Measured values reported in ChEMBL document CHEMBL1629615, “Intrapulmonary pharmacokinetics and pharmacodynamics of posaconazole at steady state in healthy subjects” (Antimicrob Agents Chemother, 2009).

Key:
[1] = Cmax in healthy human plasma at 400 mg, po every 12 hrs for 7 days; assay type: ADME, organism-based; set-up: dose 400 mg, route oral
In short: (§1)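 Noncompartmental analysis of day-8 concentration-time data after 14 oral 400 mg doses every 12 h. Plasma parameters came from each subject's profile. ELF and alveolar cell values came from mean concentrations at each BAL time (3 to 24 h). AUC0-12 was calculated by the linear trapezoidal method.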

[2] = Cmax in healthy human lung epithelial lining fluid at 400 mg, po every 12 hrs for 7 days; assay type: ADME, organism-based; set-up: dose 400 mg, route oral; in short: as §1
[3] = Cmax in healthy human alveolar cell at 400 mg, po every 12 hrs for 7 days; assay type: ADME, organism-based, Lung, Pneumocyte; set-up: dose 400 mg, route oral; details: alveolar cells; in short: as §1
[4] = Tmax in healthy human plasma at 400 mg, po every 12 hrs for 7 days; assay type: ADME, organism-based; in short: as §1
[5] = Tmax in healthy human lung epithelial lining fluid at 400 mg, po every 12 hrs for 7 days; assay type: ADME, organism-based; in short: as §1
[6] = Tmax in healthy human alveolar cell at 400 mg, po every 12 hrs for 7 days; assay type: ADME, organism-based, Pneumocyte; details: alveolar cells; in short: as §1
[7] = AUC (0 to 12 hrs) in healthy human plasma at 400 mg, po every 12 hrs for 7 days; assay type: ADME, organism-based; set-up: dose 400 mg, time < 12 hr, route oral; in short: as §1
[8] = AUC (0 to 12 hrs) in healthy human lung epithelial lining fluid at 400 mg, po every 12 hrs for 7 days; assay type: ADME, organism-based; set-up: time < 12 hr, dose 400 mg, route oral; in short: as §1
[9] = AUC (0 to 12 hrs) in healthy human alveolar cell at 400 mg, po every 12 hrs for 7 days; assay type: ADME, organism-based, Pneumocyte; set-up: time < 12 hr, dose 400 mg, route oral; details: alveolar cells; in short: as §1
[10] = Ratio of Cmax in healthy human plasma at 400 mg, po every 12 hrs for 7 days to MIC90 for Aspergillus spp.; assay type: functional
[11] = Ratio of Cmax in healthy human lung epithelial lining fluid at 400 mg, po every 12 hrs for 7 days to MIC90 for Aspergillus spp.; assay type: functional
[12] = Ratio of Cmax in healthy human alveolar cell at 400 mg, po every 12 hrs for 7 days to MIC90 for Aspergillus spp.; assay type: functional, Pneumocyte
[13] = Ratio of AUC (0 to 24 hrs) in healthy human plasma at 400 mg, po every 12 hrs for 7 days to MIC90 for Aspergillus spp.; assay type: functional
[14] = Ratio of AUC (0 to 24 hrs) in healthy human lung epithelial lining fluid at 400 mg, po every 12 hrs for 7 days to MIC90 for Aspergillus spp.; assay type: functional
[15] = Ratio of AUC (0 to 24 hrs) in healthy human alveolar cell at 400 mg, po every 12 hrs for 7 days to MIC90 for Aspergillus spp.; assay type: functional, Pneumocyte
[16] = Drug level in healthy human plasma at 400 mg, po every 12 hrs for 7 days measured after 3 hrs of last dose; assay type: ADME, organism-based; details: read-out: Drug uptake
In short: (§2)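 Same dosing: 400 mg oral suspension after a high-fat meal every 12 h, 14 doses. Blood went into EDTA tubes at 0, 3, 5, 8, 12 and 24 h after the final dose and was spun at 1,300 x g for 10 min at 4°C. Plasma was frozen and assayed by validated LC-MS/MS, LLOQ 1.00 ng/ml, calibration 1.00 to 4,000 ng/ml.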

[17] = Drug level in healthy human plasma at 400 mg, po every 12 hrs for 7 days measured after 5 hrs of last dose; assay type: ADME, organism-based; details: read-out: Drug uptake; in short: as §2
[18] = Drug level in healthy human plasma at 400 mg, po every 12 hrs for 7 days measured after 8 hrs of last dose; assay type: ADME, organism-based; details: read-out: Drug uptake; in short: as §2
[19] = Drug level in healthy human plasma at 400 mg, po every 12 hrs for 7 days measured after 12 hrs of last dose; assay type: ADME, organism-based; details: read-out: Drug uptake; in short: as §2
[20] = Drug level in healthy human plasma at 400 mg, po every 12 hrs for 7 days measured after 24 hrs of last dose; assay type: ADME, organism-based; details: read-out: Drug uptake; in short: as §2
[21] = Drug level in healthy human alveolar cell at 400 mg, po every 12 hrs for 7 days measured after 3 hrs of last dose; assay type: ADME, organism-based, Pneumocyte; details: alveolar cells, read-out: Drug uptake
In short: (§3)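 Healthy adults got 400 mg oral suspension (40 mg/ml) 10 min after a high-fat meal every 12 h, for 14 doses over 8 days. Each subject had one bronchoscopy with BAL under topical lidocaine, no sedation, at 3, 5, 8, 12 or 24 h after the last dose. BAL fluid was spun at 400 x g for 5 min at 4°C. Supernatant and cell pellet were frozen at –70°C and assayed by LC-MS/MS against a plasma calibration curve. ELF volume was derived from urea.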

[22] = Drug level in healthy human alveolar cell at 400 mg, po every 12 hrs for 7 days measured after 5 hrs of last dose; assay type: ADME, organism-based, Pneumocyte; details: alveolar cells, read-out: Drug uptake; in short: as §3
[23] = Drug level in healthy human alveolar cell at 400 mg, po every 12 hrs for 7 days measured after 8 hrs of last dose; assay type: ADME, organism-based, Pneumocyte; details: alveolar cells, read-out: Drug uptake; in short: as §3
[24] = Drug level in healthy human alveolar cell at 400 mg, po every 12 hrs for 7 days measured after 12 hrs of last dose; assay type: ADME, organism-based, Pneumocyte; details: alveolar cells, read-out: Drug uptake; in short: as §3
[25] = Drug level in healthy human alveolar cell at 400 mg, po every 12 hrs for 7 days measured after 24 hrs of last dose; assay type: ADME, organism-based, Pneumocyte; details: alveolar cells, read-out: Drug uptake; in short: as §3
[26] = Drug level in healthy human lung epithelial lining fluid at 400 mg, po every 12 hrs for 7 days measured after 3 hrs of last dose; assay type: ADME, organism-based; details: read-out: Drug uptake; in short: as §3
[27] = Drug level in healthy human lung epithelial lining fluid at 400 mg, po every 12 hrs for 7 days measured after 5 hrs of last dose; assay type: ADME, organism-based; details: read-out: Drug uptake; in short: as §3
[28] = Drug level in healthy human lung epithelial lining fluid at 400 mg, po every 12 hrs for 7 days measured after 8 hrs of last dose; assay type: ADME, organism-based; details: read-out: Drug uptake; in short: as §3
[29] = Drug level in healthy human lung epithelial lining fluid at 400 mg, po every 12 hrs for 7 days measured after 12 hrs of last dose; assay type: ADME, organism-based; details: read-out: Drug uptake; in short: as §3
[30] = Drug level in healthy human lung epithelial lining fluid at 400 mg, po every 12 hrs for 7 days measured after 24 hrs of last dose; assay type: ADME, organism-based; details: read-out: Drug uptake; in short: as §3
[31] = Ratio of Drug level in healthy human alveolar cell to drug level in healthy human plasma at 400 mg, po every 12 hrs for 7 days measured after 3 hrs of last dose; assay type: ADME, organism-based, Pneumocyte; details: alveolar cells / plasma
[32] = Ratio of Drug level in healthy human alveolar cell to drug level in healthy human plasma at 400 mg, po every 12 hrs for 7 days measured after 5 hrs of last dose; assay type: ADME, organism-based, Pneumocyte; details: alveolar cells / plasma
[33] = Ratio of Drug level in healthy human alveolar cell to drug level in healthy human plasma at 400 mg, po every 12 hrs for 7 days measured after 8 hrs of last dose; assay type: ADME, organism-based, Pneumocyte; details: alveolar cells / plasma
[34] = Ratio of Drug level in healthy human alveolar cell to drug level in healthy human plasma at 400 mg, po every 12 hrs for 7 days measured after 12 hrs of last dose; assay type: ADME, organism-based, Pneumocyte; details: alveolar cells / plasma
[35] = Ratio of Drug level in healthy human alveolar cell to drug level in healthy human plasma at 400 mg, po every 12 hrs for 7 days measured after 24 hrs of last dose; assay type: ADME, organism-based, Pneumocyte; details: alveolar cells / plasma
[36] = Ratio of Drug level in healthy human lung epithelial lining fluid to drug level in healthy human plasma at 400 mg, po every 12 hrs for 7 days measured after 3 hrs of last dose; assay type: ADME, organism-based
[37] = Ratio of Drug level in healthy human lung epithelial lining fluid to drug level in healthy human plasma at 400 mg, po every 12 hrs for 7 days measured after 5 hrs of last dose; assay type: ADME, organism-based
[38] = Ratio of Drug level in healthy human lung epithelial lining fluid to drug level in healthy human plasma at 400 mg, po every 12 hrs for 7 days measured after 8 hrs of last dose; assay type: ADME, organism-based
[39] = Ratio of Drug level in healthy human lung epithelial lining fluid to drug level in healthy human plasma at 400 mg, po every 12 hrs for 7 days measured after 12 hrs of last dose; assay type: ADME, organism-based
[40] = Ratio of Drug level in healthy human lung epithelial lining fluid to drug level in healthy human plasma at 400 mg, po every 12 hrs for 7 days measured after 24 hrs of last dose; assay type: ADME, organism-based
[41] = T>MIC90 in healthy human lung epithelial lining fluid at 400 mg, po every 12 hrs for 7 days; assay type: functional
[42] = T>MIC90 in healthy human alveolar cell at 400 mg, po every 12 hrs for 7 days; assay type: functional, Pneumocyte
Plasma = assay: T>MIC90 in healthy human plasma at 400 mg, po every 12 hrs for 7 days; assay type: functional
Homo sapiens [43] = assay: Toxicity in healthy human plasma assessed as blood chemistry analysis at 400 mg, po every 12 hrs for 7 days; assay type: organism-based; details: in vivo
In short: (§4)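 Safety in healthy adults (21 to 55 y) given 400 mg orally every 12 h with a high-fat meal for 14 doses. Screening blood chemistry, hematology, urinalysis and ECG (corrected QT) were repeated on day 8.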

Homo sapiens [44] = assay: Toxicity in healthy human plasma assessed as hematological analysis at 400 mg, po every 12 hrs for 7 days; assay type: organism-based; details: in vivo; in short: as §4
Homo sapiens [45] = assay: Toxicity in healthy human assessed as urine analysis at 400 mg, po every 12 hrs for 7 days; assay type: organism-based; details: in vivo; in short: as §4
Homo sapiens [46] = assay: Toxicity in healthy human assessed as vital adverse effects at 400 mg, po every 12 hrs for 7 days; assay type: organism-based; details: in vivo; in short: as §4
[47] = Half life in human; assay type: ADME, organism-based; details: in vivo
[48] = Protein binding in human; assay type: ADME, organism-based; details: in vivo, read-out: PB
Homo sapiens [49] = assay: Cardiotoxicity in healthy human assessed as corrected QT intervals at 400 mg, po every 12 hrs for 8 days; details: in vivo

## CC[C@@H]([C@H](C)O)n1ncn(-c2ccc(N3CCN(c4ccc(OC[C@@H]5CO[C@@](Cn6cncn6)(c6ccc(F)cc6F)C5)cc4)CC3)cc2)c1=O [POSACONAZOLE]
[1]
  Cmax: 2080 ng/mL
[2]
  Cmax: 1860 ng/mL
[3]
  Cmax: 87700 ng/mL
[4]
  Tmax: 3.6 h
[5]
  Tmax: 5 h
[6]
  Tmax: 5 h
[7]
  AUC at 12 h: 21900 ng·h/mL
[8]
  AUC at 12 h: 18300 ng·h/mL
[9]
  AUC at 12 h: 715000 ng·h/mL
[10]
  Ratio: 4.15
[11]
  Ratio: 3.72
[12]
  Ratio: 175
[13]
  Ratio: 87.6
[14]
  Ratio: 73.2
[15]
  Ratio: 2860
[16]
  concentration at 3 h: 1930 ng/mL
[17]
  concentration at 5 h: 1930 ng/mL
[18]
  concentration at 8 h: 1730 ng/mL
[19]
  concentration at 12 h: 1620 ng/mL
[20]
  concentration at 24 h: 1280 ng/mL
[21]
  concentration at 3 h: 46200 ng/mL
[22]
  concentration at 5 h: 87700 ng/mL
[23]
  concentration at 8 h: 60900 ng/mL
[24]
  concentration at 12 h: 49000 ng/mL
[25]
  concentration at 24 h: 60700 ng/mL
[26]
  concentration at 3 h: 1660 ng/mL
[27]
  concentration at 5 h: 1860 ng/mL
[28]
  concentration at 8 h: 1690 ng/mL
[29]
  concentration at 12 h: 1020 ng/mL
[30]
  concentration at 24 h: 1800 ng/mL
[31]
  Kp at 3 h: 34.5
[32]
  Kp at 5 h: 44.3
[33]
  Kp at 8 h: 32.5
[34]
  Kp at 12 h: 27.3
[35]
  Kp at 24 h: 34.9
[36]
  Kp at 3 h: 1.08
[37]
  Kp at 5 h: 0.75
[38]
  Kp at 8 h: 0.95
[39]
  Kp at 12 h: 0.59
[40]
  Kp at 24 h: 0.92
[41]
  T>MIC90: 24 h
[42]
  T>MIC90: 24 h
Plasma
  T>MIC90: 22.3 h
Homo sapiens [43]
  Activity: Non-toxic
Homo sapiens [44]
  Activity: Non-toxic
Homo sapiens [45]
  Activity: Non-toxic
Homo sapiens [46]
  Activity: Non-toxic
[47]
  half-life: 35 h
[48]
  fraction unbound: < 0.02
Homo sapiens [49]
  Activity: Non-toxic
